Data as given in publication PMC3049929 (Journal of medicinal chemistry, 2008).

Assays:
[1] = tested on: P. falciparum K1 (chloroquine-resistant, pyrimethamine-resistant); type: cell-based; conditions: Plasmodium falciparum, K1, Erythrocyte, 48 h, read-out: ED50 (nM) K1
How it was run: (§1)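 Parasites cultured in type A+ human erythrocytes (2% hematocrit) in RPMI-1640 with 20% heat-inactivated type A+ human plasma, under 5% CO2/5% O2/90% N2. Test compound in DMSO added to culture at 0.5% parasitemia and 0.5% hematocrit. Incubated 37 °C for 48 h, then [8-3H]hypoxanthine (0.3 µCi) added for a further 24 h. Cells harvested to filter mats and counted by β-scintillation. Uninfected-erythrocyte background subtracted; DMSO-only wells taken as 100% growth. ED50 from linear regression of incorporation vs concentration.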

[2] = tested on: P. falciparum 3D7 (chloroquine-sensitive); type: cell-based; conditions: Plasmodium falciparum, 3D7, Erythrocyte, 48 h, read-out: ED50 (nM) 3D7
How it was run: as §1

Compound | IC50 [1] | IC50 [2]
Cn1cnc(S(=O)(=O)N(Cc2ccccc2)[C@@H]2CCC[C@@H]2N(Cc2cncn2C)c2ccc(C#N)cc2)c1 (racemic) [6a, (±)-[N-Benzyl-N-{cis-2-[(4-cyanophenyl)(3-methyl-3H-imidazol-4-ylmethyl)amino]cyclopentyl}]-1-methyl-1H-imidazole-4-sulfonamide] | 2400 nM | > 5000 nM
Cc1ccccc1CN([C@@H]1CCC[C@@H]1N(Cc1cncn1C)c1ccc(C#N)cc1)S(=O)(=O)c1cn(C)cn1 (racemic) [6b, (±)-[N-(2-Methylbenzyl)-N-{cis-2-[(4-cyanophenyl)(3-methyl-3H-imidazol-4-ylmethyl)amino]cyclopentyl}]-1-methyl-1H-imidazole-4-sulfonamide] | 2800 nM | 2800 nM
Cn1cnc(S(=O)(=O)N(Cc2ccsc2)[C@@H]2CCC[C@@H]2N(Cc2cncn2C)c2ccc(C#N)cc2)c1 (racemic) [6c, (±)-[N-(Thiophen-3-ylmethyl)-N-{cis-2-[(4-cyanophenyl)(3-methyl-3H-imidazol-4-ylmethyl)amino]cyclopentyl}]-1-methyl-1H-imidazole-4-sulfonamide] | 4200 nM | > 5000 nM
Cn1cnc(S(=O)(=O)N(CC2CCN(c3ncccn3)CC2)[C@@H]2CCC[C@@H]2N(Cc2cncn2C)c2ccc(C#N)cc2)c1 (racemic) [6e, (±)-[N-{N-(2-Pyrimidinyl)-piperidin-4-ylmethyl}-N-{cis-2-[(4-cyanophenyl)(3-methyl-3H-imidazol-4-ylmethyl)amino]cyclopentyl}]-1-methyl-1H-imidazole-4-sulfonamide] | 2500 nM | 3000 nM
Cn1cnc(S(=O)(=O)N(Cc2ccccc2)[C@H]2CCC[C@@H]2N(Cc2cncn2C)c2ccc(C#N)cc2)c1 (racemic) [7a, (±)-[N-Benzyl-N-{trans-2-[(4-cyanophenyl)(3-methyl-3H-imidazol-4-ylmethyl)amino]cyclopentyl}]-1-methyl-1H-imidazole-4-sulfonamide] |  | 3100 nM
Cn1cnc(S(=O)(=O)N(CC2CCN(C(=O)OC(C)(C)C)CC2)[C@H]2CC[C@@H](N(Cc3cncn3C)c3ccc(C#N)cc3)C2)c1 (racemic) [8d, (±)-[N-(N-tert-Butoxycarbonylpiperidin-4-ylmethyl)-N-{cis-3-[(4-cyanophenyl)-(3-methyl-3H-imidazol-4-ylmethyl)amino]cyclopentyl}]-1-methyl-1H-imidazole-4-sulfonamide] |  | 300 nM
Cn1cnc(S(=O)(=O)N(Cc2ccccc2)[C@@H]2CC[C@@H](N(Cc3cncn3C)c3ccc(C#N)cc3)C2)c1 (racemic) [9a, (±)-[N-Benzyl-N-{trans-3-[(4-cyanophenyl)(3-methyl-3H-imidazol-4-ylmethyl)amino]cyclopentyl}]-1-methyl-1H-imidazole-4-sulfonamide] |  | 340 nM
Cn1cnc(S(=O)(=O)N(CCCN(Cc2cncn2C)c2ccc(C#N)cc2)Cc2ccccc2)c1 [2a, [N-Benzyl-N-3-{(4-cyanophenyl)(3-methyl-3H-imidazol-4-ylmethyl)amino}propyl]-1-methyl-1H-imidazole-4-sulfonamide] |  | 3100 nM
Cn1cnc(S(=O)(=O)N(CCCN(Cc2cncn2C)c2ccc(C#N)cc2)CC2CCN(c3ncccn3)CC2)c1 [2e, [N-{N-(2-Pyrimidinyl)-piperidin-4-ylmethyl}-N-3-{(4-cyanophenyl)(3-methyl-3H-imidazol-4-ylmethyl)amino}propyl]-1-methyl-1H-imidazole-4-sulfonamide] |  | 1300 nM
Cn1cnc(S(=O)(=O)N(Cc2ccccc2)[C@H]2CC[C@H](N(Cc3cncn3C)c3ccc(C#N)cc3)CC2)c1 [11a, (±)-[N-Benzyl-N-{trans-4-[(4-cyanophenyl)(3-methyl-3H-imidazol-4-ylmethyl)amino]cyclohexyl}]-1-methyl-1H-imidazole-4-sulfonamide] | 1800 nM | 
